According to ChEMBL document CHEMBL5537190, “Development of Potent and Selective Monoacylglycerol Lipase Inhibitors. SARs, Structural Analysis, and Biological Characterization” (J Med Chem, 2024):
Calls of active or inactive are those of the source. The calls are words filed in the database; no cut-off is given here.

Key:
[1] = molecular target: T1, Monoglyceride lipase (Rattus norvegicus) (UniProt Q8R431); experiment: Inhibition of wild type rat MAGL expressed in human HeLa cells; assay type: cell-based; conditions: time 10.0 min, TDE = time-dependent effect
T1 sequence (whole entry): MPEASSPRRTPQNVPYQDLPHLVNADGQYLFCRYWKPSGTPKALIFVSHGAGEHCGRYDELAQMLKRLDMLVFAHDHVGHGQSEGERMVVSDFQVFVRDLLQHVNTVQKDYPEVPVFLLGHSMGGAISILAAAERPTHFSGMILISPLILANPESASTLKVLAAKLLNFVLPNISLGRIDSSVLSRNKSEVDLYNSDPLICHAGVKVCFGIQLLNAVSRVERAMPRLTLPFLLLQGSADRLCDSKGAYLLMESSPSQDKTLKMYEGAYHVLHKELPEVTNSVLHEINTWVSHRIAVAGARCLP
How it was run: (§1)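 Homogenates of HeLa cells overexpressing wild-type rat MAGL, in 50 mM Tris-HCl pH 8.0 with 0.5 mg/mL fatty-acid-free BSA, 37 °C; 2-OG substrate 10 µM final, oleic acid by LC/MS. Time course: preincubation for varied times, then 30 min with substrate. Dilution: enzyme concentrated 100-fold, preincubated 20 min with 10× IC50-equivalent compound or 1% DMSO, diluted 100-fold into substrate buffer, product followed over 60 min (n = 3).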

[2] = molecular target: T1, Monoglyceride lipase (Rattus norvegicus); experiment: Irreversible inhibition of rat MAGL expressed in human HeLa cells incubated for 60 mins; assay type: cell-based; how it was run: as §1
[3] = molecular target: Cannabinoid receptor 1 (Homo sapiens) (UniProt P21554); experiment: Agonist activity at CB1 receptor (unknown origin) at 10 uM; assay type: functional
[4] = molecular target: Cannabinoid receptor 2 (Homo sapiens, UniProt P34972); experiment: Agonist activity at human CB2 receptor at 10 uM by TR-FRET assay; assay type: functional
[5] = molecular target: Kappa-type opioid receptor (Homo sapiens) (UniProt P41145); experiment: Agonist activity at human KOP at 10 uM relative to control; assay type: functional; conditions: filed as agonist
[6] = molecular target: T2, Lysophosphatidylserine lipase ABHD12 (Mus musculus) (UniProt Q99LR1); experiment: Binding affinity to mouse brain ABHD12 at 0.1 to 1 uM incubated for 30 mins in presence of g MB064 by ABPP assay; assay type: tissue-based; conditions: dose 0.1-1 µM
T2 sequence (whole entry): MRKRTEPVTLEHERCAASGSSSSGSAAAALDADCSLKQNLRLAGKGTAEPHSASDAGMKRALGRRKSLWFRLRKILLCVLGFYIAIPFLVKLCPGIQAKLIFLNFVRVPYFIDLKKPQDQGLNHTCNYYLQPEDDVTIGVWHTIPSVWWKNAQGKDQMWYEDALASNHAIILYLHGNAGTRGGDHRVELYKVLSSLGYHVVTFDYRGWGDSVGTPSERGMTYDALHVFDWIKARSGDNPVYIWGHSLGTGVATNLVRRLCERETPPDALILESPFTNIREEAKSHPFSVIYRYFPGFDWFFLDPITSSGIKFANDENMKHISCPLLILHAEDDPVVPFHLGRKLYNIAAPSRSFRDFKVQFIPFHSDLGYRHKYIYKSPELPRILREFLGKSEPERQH
How it was run: (§2)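 Male C57Bl/6J mouse brain (27 weeks) homogenised; membrane and cytosol fractions separated and diluted to 2.0 mg/mL. Samples incubated with compound (0.1 or 1 µM final) or 2.5% DMSO for 30 min at RT. Probes MB064 and FP-Bodipy (100 nM each) added for 10 min. SDS-PAGE with in-gel fluorescence; Coomassie staining as loading control.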

[7] = molecular target: T3, Monoacylglycerol lipase ABHD6 (Mus musculus) (UniProt Q8R2Y0); experiment: Binding affinity to mouse brain ABHD6 at 0.1 to 1 uM incubated for 30 mins in presence of MB064 by ABPP assay; assay type: tissue-based; conditions: dose 0.1-1 µM; how it was run: as §2
T3 sequence (whole entry): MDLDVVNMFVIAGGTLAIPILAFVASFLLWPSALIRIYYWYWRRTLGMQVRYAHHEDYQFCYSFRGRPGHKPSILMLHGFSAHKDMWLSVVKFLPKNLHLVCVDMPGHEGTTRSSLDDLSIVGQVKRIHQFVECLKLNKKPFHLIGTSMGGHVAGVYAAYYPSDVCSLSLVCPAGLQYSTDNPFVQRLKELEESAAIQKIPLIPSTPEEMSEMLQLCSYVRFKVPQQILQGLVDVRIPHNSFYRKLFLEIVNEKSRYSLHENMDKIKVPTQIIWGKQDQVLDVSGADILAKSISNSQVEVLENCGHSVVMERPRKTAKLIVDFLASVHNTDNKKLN

[8] = molecular target: Acyl-protein thioesterase 2 (Mus musculus) (UniProt Q9WTL7); experiment: Binding affinity to mouse brain LYPLA2 at 0.1 to 1 uM incubated for 30 mins in presence of MB064 by ABPP assay; assay type: tissue-based; conditions: dose 0.1-1 µM; how it was run: as §2
[9] = molecular target: T4, Monoglyceride lipase (Mus musculus) (UniProt O35678); experiment: In-vivo inhibition of MAGL activity in brain of mouse at 5 mg/kg, ip measured after 1 hrs by LC-MS analysis; assay type: functional, organism-based
T4 sequence (whole entry): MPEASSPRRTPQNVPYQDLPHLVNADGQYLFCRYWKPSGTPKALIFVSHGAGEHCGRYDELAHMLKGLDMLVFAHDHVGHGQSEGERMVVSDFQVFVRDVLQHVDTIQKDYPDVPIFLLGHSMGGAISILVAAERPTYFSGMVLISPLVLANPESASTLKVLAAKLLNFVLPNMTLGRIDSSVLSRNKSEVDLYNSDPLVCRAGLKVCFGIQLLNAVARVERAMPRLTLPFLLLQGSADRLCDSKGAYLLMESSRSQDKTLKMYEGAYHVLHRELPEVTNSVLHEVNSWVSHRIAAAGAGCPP
How it was run: (§3)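 Adult male mice received 5 mg/kg i.p. (n = 3/group), DMSO vehicle. Killed at 1 h. Half-brains used for lipid analysis by LC-MS; the other half homogenised for MAGL activity assay. Compared with vehicle by two-tailed t-test.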

[10] = molecular target: T4, Monoglyceride lipase (Mus musculus); experiment: In-vivo inhibition of mouse MAGL assessed as fold increase in 2-AG content in brain at 5 mg/kg, ip measured after 1 hr by LC-MS/MS analysis; assay type: functional, organism-based; how it was run: as §3
[11] = molecular target: T4, Monoglyceride lipase (Mus musculus); experiment: In-vivo inhibition of mouse MAGL assessed as decrease in arachidonic acid level in brain at 5 mg/kg, ip measured after 1 hr by LC-MS/MS analysis; assay type: functional, organism-based; how it was run: as §3
[12] = molecular target: T4, Monoglyceride lipase (Mus musculus); experiment: In-vivo inhibition of mouse MAGL assessed as effect on docosahexaenoic level in brain at 5 mg/kg, ip measured after 1 hr by LC-MS/MS analysis; assay type: functional, organism-based; how it was run: as §3
[13] = molecular target: T4, Monoglyceride lipase (Mus musculus); experiment: In-vivo inhibition of mouse MAGL assessed as effect on oleic level in brain at 5 mg/kg, ip measured after 1 hr by LC-MS/MS analysis; assay type: functional, organism-based; how it was run: as §3
[14] = molecular target: T4, Monoglyceride lipase (Mus musculus); experiment: In-vivo inhibition of mouse MAGL assessed as effect on palmitic level in brain at 5 mg/kg, ip measured after 1 hr by LC-MS/MS analysis; assay type: functional, organism-based; how it was run: as §3
[15] = molecular target: T4, Monoglyceride lipase (Mus musculus); experiment: In-vivo inhibition of mouse MAGL assessed as effect on stearic level in brain at 5 mg/kg, ip measured after 1 hr by LC-MS/MS analysis; assay type: functional, organism-based; how it was run: as §3
[16] = molecular target: T4, Monoglyceride lipase (Mus musculus); experiment: In-vivo inhibition of mouse MAGL assessed as effect on AEA level in brain at 5 mg/kg, ip measured after 1 hr by LC-MS/MS analysis; assay type: functional, organism-based; how it was run: as §3
[17] = molecular target: T4, Monoglyceride lipase (Mus musculus); experiment: In-vivo inhibition of mouse MAGL assessed as effect on OEA level in brain at 5 mg/kg, ip measured after 1 hr by LC-MS/MS analysis; assay type: functional, organism-based; how it was run: as §3
[18] = molecular target: T4, Monoglyceride lipase (Mus musculus); experiment: In-vivo inhibition of mouse MAGL assessed as effect on PEA level in brain at 5 mg/kg, ip measured after 1 hr by LC-MS/MS analysis; assay type: functional, organism-based; how it was run: as §3
[19] = molecular target: T4, Monoglyceride lipase (Mus musculus); experiment: In-vivo inhibition of ip dosed mouse MAGL assessed as increase in 2-Ag level measured after 1 hr by LC-MS/MS analysis; assay type: functional, organism-based; conditions: dose 0.2-20 mg/kg
How it was run: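 Adult male mice dosed i.p. at 0.2, 1, 5 or 20 mg/kg (n = 3/group), vehicle DMSO or PEG/Tween (4:1). Killed at 1 h; brains halved and frozen. One half for 2-AG by LC-MS, the other for MAGL assay on homogenate. t-test against vehicle; two-way ANOVA with Bonferroni post-test.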

Chain of Acyl-protein thioesterase 2 (Mus musculus) (Q9WTL7 whole entry): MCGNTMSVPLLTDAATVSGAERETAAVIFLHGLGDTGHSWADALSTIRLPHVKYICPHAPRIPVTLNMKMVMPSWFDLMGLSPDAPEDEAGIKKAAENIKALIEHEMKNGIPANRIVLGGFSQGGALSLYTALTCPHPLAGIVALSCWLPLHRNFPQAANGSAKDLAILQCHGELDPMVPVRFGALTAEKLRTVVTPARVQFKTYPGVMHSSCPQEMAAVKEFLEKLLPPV
Chain of Kappa-type opioid receptor (Homo sapiens) (P41145 whole entry): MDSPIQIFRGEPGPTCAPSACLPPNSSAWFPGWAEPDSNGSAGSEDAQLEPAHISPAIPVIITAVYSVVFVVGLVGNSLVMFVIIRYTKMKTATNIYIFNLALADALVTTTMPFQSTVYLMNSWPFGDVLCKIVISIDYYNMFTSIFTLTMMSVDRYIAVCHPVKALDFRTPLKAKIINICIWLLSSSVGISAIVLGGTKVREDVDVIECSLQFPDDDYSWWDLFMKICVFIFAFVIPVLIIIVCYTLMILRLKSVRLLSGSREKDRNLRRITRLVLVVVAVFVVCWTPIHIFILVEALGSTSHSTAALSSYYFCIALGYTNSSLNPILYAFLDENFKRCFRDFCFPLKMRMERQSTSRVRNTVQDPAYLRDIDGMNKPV
Chain of Cannabinoid receptor 2 (P34972 whole entry): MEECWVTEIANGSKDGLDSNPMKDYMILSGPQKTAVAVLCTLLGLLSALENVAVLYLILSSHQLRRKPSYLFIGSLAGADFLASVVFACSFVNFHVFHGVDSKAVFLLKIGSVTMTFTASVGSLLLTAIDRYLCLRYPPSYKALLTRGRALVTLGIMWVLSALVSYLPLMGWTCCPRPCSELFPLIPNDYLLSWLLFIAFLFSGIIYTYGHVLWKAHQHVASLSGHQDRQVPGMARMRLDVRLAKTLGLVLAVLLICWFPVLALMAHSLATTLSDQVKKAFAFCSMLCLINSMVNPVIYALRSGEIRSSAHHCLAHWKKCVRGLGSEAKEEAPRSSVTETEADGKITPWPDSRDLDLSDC
Chain of Cannabinoid receptor 1 (Homo sapiens) (P21554 whole entry): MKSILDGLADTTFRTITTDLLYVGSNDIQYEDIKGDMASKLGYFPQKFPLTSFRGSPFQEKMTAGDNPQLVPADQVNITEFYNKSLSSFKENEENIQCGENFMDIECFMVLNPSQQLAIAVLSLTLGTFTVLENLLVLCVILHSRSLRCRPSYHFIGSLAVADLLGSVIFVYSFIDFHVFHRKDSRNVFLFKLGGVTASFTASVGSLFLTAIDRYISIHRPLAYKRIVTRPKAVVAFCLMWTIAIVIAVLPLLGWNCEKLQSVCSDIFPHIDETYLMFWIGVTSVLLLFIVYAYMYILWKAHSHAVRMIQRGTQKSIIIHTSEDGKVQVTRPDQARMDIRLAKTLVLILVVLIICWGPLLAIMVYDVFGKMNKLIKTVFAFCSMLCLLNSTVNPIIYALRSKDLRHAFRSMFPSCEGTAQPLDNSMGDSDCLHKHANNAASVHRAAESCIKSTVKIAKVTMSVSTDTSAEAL

| Compound | inhibition [1] | inhibition [2] | Activity [3] | Activity [4] | Activity [5] [%] | Activity [6] | Activity [7] | Activity [8] | inhibition [9] [%] | fold change (FC) [10] | inhibition [11] | inhibition [12] | inhibition [13] | inhibition [14] | inhibition [15] | inhibition [16] | inhibition [17] | inhibition [18] | inhibition [19] |
| --- | --- | --- | --- | --- | --- | --- | --- | --- | --- | --- | --- | --- | --- | --- | --- | --- | --- | --- | --- |
| O=C1[C@H](c2ccc(F)cc2)[C@@H](c2ccc3c(c2)OCO3)N1C1CCN(C(=O)n2nnc3ccccc32)CC1 (racemic) | Tde | Active | inactive | inactive | 73 | Active | Active | Active | 50 | > 40 | Active | Active | Active | Active | Active | Dose-Dependent Effect | Dose-Dependent Effect | Dose-Dependent Effect | Dose-Dependent Effect |
| O=C1[C@H](c2ccc(F)cc2)[C@@H](c2ccc3c(c2)OCO3)N1C1CCN(C(=O)n2nnc3ccccc32)CC1 |  |  |  |  |  | Active | Active | Active |  |  |  |  |  |  |  |  |  |  |  |
